Calls of active or inactive are those of the source. The rule behind the calls is not given here.
Experiments:
D(4) dopamine receptor [1] = target: T1, D(4) dopamine receptor (Homo sapiens, UniProt P21917); assay: Ability to displace [3H]spiperone from human Dopamine receptor D4.2 stably transfected in human embryonic kidney […] cells
T1 sequence (P21917 whole entry): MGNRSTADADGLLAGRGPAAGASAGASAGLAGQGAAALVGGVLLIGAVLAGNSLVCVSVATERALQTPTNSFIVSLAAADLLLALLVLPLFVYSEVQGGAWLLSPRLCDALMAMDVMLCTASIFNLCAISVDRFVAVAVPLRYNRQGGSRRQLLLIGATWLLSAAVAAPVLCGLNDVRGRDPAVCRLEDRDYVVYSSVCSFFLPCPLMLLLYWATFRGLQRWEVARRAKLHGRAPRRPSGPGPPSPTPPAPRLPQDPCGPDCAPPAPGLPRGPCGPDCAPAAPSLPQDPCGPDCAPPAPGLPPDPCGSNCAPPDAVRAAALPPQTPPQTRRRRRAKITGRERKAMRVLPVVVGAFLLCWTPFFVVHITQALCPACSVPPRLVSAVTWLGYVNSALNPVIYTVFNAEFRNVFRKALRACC
Outline: (§1)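 Radioligand binding on stably transfected cell lines: hD4 (D4.2 subtype) in HEK […] cells and hD2 (short isoform) in GH4C1 rat pituitary cells. Ki derived by Cheng–Prusoff transformation, reported as mean of at least two determinations ± SEM.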

D(4) dopamine receptor [2] = target: T1, D(4) dopamine receptor; assay: Inhibitory concentration required to reverse the dopamine inhibition of forskolin-stimulated adenyl cyclase activity in CHO cells stably expressing hD4 receptor; format: functional, cell-based
D(2) dopamine receptor [3] = target: T2, D(2) dopamine receptor (Homo sapiens, UniProt P14416); assay: Ability to displace [3H]spiperone from human Dopamine receptor D2S stably transfected in GH4C1 (rat pituitary) cells; format: cell-based, Pituitary gland cell; outline: as §1
[4] = target: T3, Adrenergic receptor alpha-1 (Rattus norvegicus, UniProt P15823+P23944+P43140); assay: Binding affinity towards Alpha-1 adrenergic receptor using 7-methoxy-[3H]-prazosin as radioligand in rat frontal cortex tissue; format: tissue-based
T3 sequence (P15823 whole entry): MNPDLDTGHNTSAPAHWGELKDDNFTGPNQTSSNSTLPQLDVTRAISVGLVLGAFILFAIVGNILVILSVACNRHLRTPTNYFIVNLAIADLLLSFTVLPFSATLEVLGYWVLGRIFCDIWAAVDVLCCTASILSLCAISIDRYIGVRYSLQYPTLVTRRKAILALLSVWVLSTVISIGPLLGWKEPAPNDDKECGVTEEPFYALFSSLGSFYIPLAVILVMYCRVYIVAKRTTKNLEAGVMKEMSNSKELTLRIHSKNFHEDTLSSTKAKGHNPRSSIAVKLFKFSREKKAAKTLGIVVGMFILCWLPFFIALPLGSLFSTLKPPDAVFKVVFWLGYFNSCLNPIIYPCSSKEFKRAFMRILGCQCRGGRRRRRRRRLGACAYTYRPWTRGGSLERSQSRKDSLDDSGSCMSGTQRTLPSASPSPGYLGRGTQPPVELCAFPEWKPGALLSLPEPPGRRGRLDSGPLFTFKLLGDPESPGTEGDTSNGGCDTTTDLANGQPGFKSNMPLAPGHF
T3 sequence (P23944 whole entry): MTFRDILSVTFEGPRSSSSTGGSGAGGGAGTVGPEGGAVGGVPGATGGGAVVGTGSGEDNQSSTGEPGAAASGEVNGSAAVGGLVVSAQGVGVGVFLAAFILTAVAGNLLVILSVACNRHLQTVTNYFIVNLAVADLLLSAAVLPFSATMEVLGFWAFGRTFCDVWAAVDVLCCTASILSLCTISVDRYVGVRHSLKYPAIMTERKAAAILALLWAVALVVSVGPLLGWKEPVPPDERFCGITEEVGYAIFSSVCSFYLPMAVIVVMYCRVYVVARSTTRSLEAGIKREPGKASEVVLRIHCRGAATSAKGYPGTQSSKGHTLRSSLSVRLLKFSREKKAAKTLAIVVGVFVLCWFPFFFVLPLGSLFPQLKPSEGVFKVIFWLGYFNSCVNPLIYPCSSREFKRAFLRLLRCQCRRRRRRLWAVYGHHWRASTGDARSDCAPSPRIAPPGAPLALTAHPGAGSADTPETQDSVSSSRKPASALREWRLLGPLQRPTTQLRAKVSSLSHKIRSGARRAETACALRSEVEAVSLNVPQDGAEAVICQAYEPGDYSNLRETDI
T3 sequence (P43140 whole entry): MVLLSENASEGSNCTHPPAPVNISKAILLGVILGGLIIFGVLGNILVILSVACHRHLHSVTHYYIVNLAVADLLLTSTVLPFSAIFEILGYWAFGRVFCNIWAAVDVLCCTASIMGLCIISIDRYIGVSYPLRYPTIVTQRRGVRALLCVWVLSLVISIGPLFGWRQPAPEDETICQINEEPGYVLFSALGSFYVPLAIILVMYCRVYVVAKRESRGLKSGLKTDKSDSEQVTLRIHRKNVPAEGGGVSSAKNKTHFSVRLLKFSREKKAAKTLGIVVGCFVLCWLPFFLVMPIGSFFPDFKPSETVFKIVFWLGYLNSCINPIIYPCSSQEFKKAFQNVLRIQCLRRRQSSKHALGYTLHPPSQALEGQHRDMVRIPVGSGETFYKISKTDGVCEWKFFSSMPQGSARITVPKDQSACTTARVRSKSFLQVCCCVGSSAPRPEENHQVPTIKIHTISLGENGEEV
Outline: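 Rat frontal cortex tissue as α1 receptor source, 7-methoxy-[3H]-prazosin as radioligand, clozapine as reference. Ki obtained by Cheng–Prusoff transformation; mean of at least two determinations ± SEM.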

[5] = target: T4, Adrenergic receptor alpha-1 (Rattus norvegicus) (UniProt P15823+P23944+P43140); assay: Inhibition of 7-methoxy-[3H]-prazosin binding to Alpha-1 adrenergic receptor in rat frontal cortex tissue at 100 nM
D(2) dopamine receptor [6] = target: T2, D(2) dopamine receptor; assay: Inhibition of [3H]spiperone binding to human Dopamine receptor D2S stably transfected in GH4C1 (rat pituitary) cells at 100 nM; details: Pituitary gland cell
[7] = target: T5, D(4) dopamine receptor (Homo sapiens) (UniProt P21917); assay: Inhibition of [3H]spiperone binding to human Dopamine receptor D4.2 stably transfected in human embryonic kidney […] cells at 100 nM
T5 sequence (whole entry): T1 sequence (P21917 whole entry)

[8] = target: T4, Adrenergic receptor alpha-1 (Rattus norvegicus); assay: Inhibition of 7-methoxy-[3H]-prazosin binding to Alpha-1 adrenergic receptor in rat frontal cortex tissue at 100 nM; IA denotes inactive
D(2) dopamine receptor [9] = target: T2, D(2) dopamine receptor; assay: Inhibition of [3H]spiperone binding to human Dopamine receptor D2S stably transfected in GH4C1 (rat pituitary) cells at 100 nM; IA denotes inactive; details: Pituitary gland cell

T2 sequence (P14416 whole entry): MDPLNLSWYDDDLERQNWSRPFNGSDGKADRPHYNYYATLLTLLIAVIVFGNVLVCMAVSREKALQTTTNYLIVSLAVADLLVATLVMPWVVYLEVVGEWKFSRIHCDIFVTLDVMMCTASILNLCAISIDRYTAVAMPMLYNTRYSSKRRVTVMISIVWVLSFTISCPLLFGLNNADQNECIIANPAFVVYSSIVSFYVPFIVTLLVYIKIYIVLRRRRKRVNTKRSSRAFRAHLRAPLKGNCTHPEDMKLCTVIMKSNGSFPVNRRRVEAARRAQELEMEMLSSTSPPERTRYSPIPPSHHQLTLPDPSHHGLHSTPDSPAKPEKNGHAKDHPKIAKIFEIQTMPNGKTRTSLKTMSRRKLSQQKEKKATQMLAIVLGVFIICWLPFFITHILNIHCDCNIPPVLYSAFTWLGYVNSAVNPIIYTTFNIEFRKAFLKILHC

Row | Ki (D(4) dopamine receptor [1]) [nM] | Ki (D(2) dopamine receptor [3]) [nM] | Ki [4] [nM] | Compound | other results
1 | 3 | 980 | 1200 | O=C(N[C@H]1CCN(Cc2ccccc2)C1)c1ccc(-c2cccs2)cc1 | 
2 | 2 | 70 | 140 | O=C(N[C@H]1CCN(Cc2ccccc2)C1)c1cccc(-c2ccsc2)c1 | 
3 | 24 | 1500 | 330 | O=C(N[C@@H]1CCN(Cc2ccccc2)C1)c1ccc(-c2cccs2)cc1 | 
4 | 36 | 3100 |  | O=Cc1ccccc1-c1ccc(C(=O)NC2CCN(Cc3ccccc3)C2)cc1 (configuration not stated) | 
5 | 17 | 4000 |  | O=C(NC1CCN(Cc2ccccc2)C1)c1ccc(-c2cccc(F)c2)cc1 (configuration not stated) | 
6 | 24 | 5000 |  | Nc1cccc(-c2ccc(C(=O)NC3CCN(Cc4ccccc4)C3)cc2)c1 (configuration not stated) | 
7 | 18 | 900 | 170 | O=C(N[C@@H]1CCN(Cc2ccccc2)C1)c1ccc(-c2ccsc2)cc1 | 

Further lines, the molecule ahead of its results:

Row | Compound | Ki (D(4) dopamine receptor [1]) [nM] | Ki (D(2) dopamine receptor [3]) [nM] | Ki [4] [nM] | other results
8 | O=C(NC1CCN(Cc2ccccc2)C1)c1ccc(-c2ccccc2)cc1 (configuration not stated) | 3 | 600 |  | IC50 (D(4) dopamine receptor [2]): 1500 nM
9 | O=C(NC1CCN(Cc2ccccc2)C1)c1ccc(-c2ccc(F)cc2)cc1 (configuration not stated) | 8 | 120 |  | 
10 | O=C(N[C@@H]1CCN(Cc2ccccc2)C1)c1cccc(-c2ccsc2)c1 | 3.4 | 94 | 170 | 
11 | O=C(NC1CCN(Cc2ccccc2)C1)c1cccc(-c2ccccc2)c1 (configuration not stated) | 4 | 150 |  | 
12 | O=C(NC1CCN(Cc2ccccc2)C1)c1ccc(-c2ccsc2)cc1 (configuration not stated) | 2 | 1200 |  | 
13 | O=C(N[C@H]1CCN(Cc2ccccc2)C1)c1ccc(-c2ccsc2)cc1 | 2 | 1000 | 610 | 
14 | CN(C(=O)c1ccc(-c2ccsc2)cc1)[C@H]1CCN(Cc2ccccc2)C1 |  |  |  | inhibition [5]: 0.29%; inhibition (D(2) dopamine receptor [6]): 7.4%; inhibition [7]: 40%
15 | CSc1ccc(-c2ccc(C(=O)NC3CCN(Cc4ccccc4)C3)cc2)cc1 (configuration not stated) | 17 | 4000 |  | 
16 | O=C(NC1CCN(Cc2ccccc2)C1)c1ccc(-c2ccc(Cl)cc2)cc1 (configuration not stated) | 5 | 2600 |  | 
17 | O=S(=O)(N[C@H]1CCN(Cc2ccccc2)C1)c1ccc(-c2cccs2)cc1 |  |  |  | inhibition [7]: 13%; inhibition [8]: inactive; inhibition (D(2) dopamine receptor [9]): inactive
18 | O=Cc1ccc(-c2ccc(C(=O)NC3CCN(Cc4ccccc4)C3)cc2)cc1 (configuration not stated) | 70 | 3700 |  | 
19 | O=C(NC1CCN(Cc2ccccc2)C1)c1ccc(-c2cccs2)cc1 (configuration not stated) | 3 | 840 |  | 
20 | O=C(NC1CCN(Cc2ccccc2)C1)c1ccc(-c2ccc(C(F)(F)F)cc2)cc1 (configuration not stated) | 17 | 8000 |  | 
21 | O=C(N[C@H]1CCN(Cc2ccccc2)C1)c1cccc(-c2cccs2)c1 | 1.5 | 60 | 160 | 

— ChEMBL document CHEMBL1137866, “N-(1-Benzylpyrrolidin-3-yl)arylbenzamides as potent and selective human dopamine D4 antagonists” (Bioorg Med Chem Lett, 2004)
